Only some compounds are listed: those with a hit (about 1.9% of all), similar ones and a draw of the others.
N-glyco inh = blocks N-linked glycosylation in D54 reporter cells; reporter increase, % at 12.5 µM; D54 ERlucT glycosylation luciferase reporter, 24 h; percent of 100 nM tunicamycin response; AID 588692; hit rate 0.23% among 360,000;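 active = mean luciferase reporter signal, scaled so untreated is 0 and the glycosylation-blocking control 100, at or above a set limit in every replicate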;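 also: luciferase carries N-glycosylation sites so blocking glycosylation raises the light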
aDG glyco act = increases alpha dystroglycan glycosylation | hit rate 0.22% among 360,000 | activation, % at 10 µM | Pro5-aDG cells, alpha-DG glycosylation AlphaScreen (IIH6); 0% Pro5, 100% B10-LARGE cell signal | AID 624168;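 active = activation of at least 8% versus controls, or a plate z-score of at least 8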;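 also: Pro5 are CHO cells carrying HIG-tagged alpha-DG that lacks glycosylation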
MsrA inhibitor = inhibitors of bovine MsrA; hit rate 0.75% among 360,000; purified bovine MsrA, absorbance read-out; inhibition, % at 15.5 µM; in the data active = inhibition above about 4.5%
MsrA act = bovine methionine sulfoxide reductase A activation. purified bovine MsrA, absorbance read-out. activation, % at 10.6 µM. hit rate 0.3% among 360,000; in the data active = activation above about 7.5%
UCH37 inh = blocks the human deubiquitinase UCH37. AID 588478. Q9Y5K5. hit rate 0.33% among 330,000. purified proteasome/UCH37, Ub-AMC cleavage fluorescence. inhibition, % (no concentration beside the values);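 active = mean inhibition over replicate wells above about 20%, limit read from the data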
Target sequence (Q9Y5K5 whole entry, looked up): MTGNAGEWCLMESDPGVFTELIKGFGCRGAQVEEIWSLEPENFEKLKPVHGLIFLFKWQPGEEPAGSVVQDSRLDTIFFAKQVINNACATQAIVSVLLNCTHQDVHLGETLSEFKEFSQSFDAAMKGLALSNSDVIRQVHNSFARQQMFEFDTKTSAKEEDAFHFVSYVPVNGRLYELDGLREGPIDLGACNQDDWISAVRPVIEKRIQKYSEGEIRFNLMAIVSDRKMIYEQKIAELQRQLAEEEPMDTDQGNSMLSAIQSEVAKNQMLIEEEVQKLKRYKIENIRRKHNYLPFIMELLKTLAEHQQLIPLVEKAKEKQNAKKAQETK
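System: Proteasome-associated human UCH37 deubiquitinase; Input: 0.15 nM proteasome in added enzyme buffer; Also added: Ub-AMC substrate from 1 µM stock; Incubation: 30 min compound-proteasome preincubation then 25 min substrate reaction, room temperature; Detection: fluorescence, ex 355 nm, em 460 nm; Read-out: % inhibition of Ub-AMC cleavage fluorescence; Benchmarks: no-proteasome and no-compound wells.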
Vif inh = HIV Vif inhibition; inhibition, % at 7.49 µM; AID 602346; HEK293T cells, Vif self-association by quenched fluorescence, imaging, 24 h; hit rate 0.35% among 340,000; in the data active = inhibition above about 50%, passing the limit was not always enough
Each line names hits and unclear results; the compound was inactive in the other large screens; ! = not active in a repeat.

CCCCCN=C(N)N/N=C/c1c[nH]c2ccc(OC)cc12	Vif inh 81 (no result: UCH37 inh)
C[C@@]12C(=O)Nc3ccc(Br)cc3C(=O)N1[C@H]1c3ccccc3OC[C@@H]1[C@@H]2c1ccccc1	N-glyco inh 26.7 (no result: MsrA inhibitor, UCH37 inh)
CC(=NNC(=O)CSc1nc2ccccc2s1)c1cccnc1	none (no result: N-glyco inh, aDG glyco act, MsrA inhibitor, MsrA act, Vif inh)
C[C@@]12C(=O)Nc3ccc(Br)cc3C(=O)N1[C@H]1c3cc(Cl)ccc3OC[C@@H]1[C@@H]2c1ccccc1	none (no result: MsrA inhibitor)
COc1ccc2nc(-c3ccco3)c(-c3ccco3)nc2c1	N-glyco inh 32.7
COc1ccc(S(=O)(=O)N2CCCC(C(=O)NCc3cccnc3)C2)cc1 (stereo unspecified)	none
Cc1cccc2nc(CSc3nc4ccc([N+](=O)[O-])cc4[nH]3)c(Br)n12	Vif inh 54
CCOC(=O)NN=Cc1ccccc1OC/C=C/c1ccccc1	none (no result: N-glyco inh, aDG glyco act, MsrA inhibitor, MsrA act, Vif inh)
CC(=O)Nc1sc(NN=Cc2ccc(N(C)C)cc2)nc1-c1ccc(C)cc1	none (no result: N-glyco inh, aDG glyco act, MsrA inhibitor, MsrA act, Vif inh)
Cn1ncc([N+](=O)[O-])c1C(=O)Nc1cccc2ccccc12	none
CCC(C(=O)O)N1C(=O)/C(=C/c2cccn2C)SC1=S (stereo unspecified)	UCH37 inh 23.4
CN1CCc2cc3c(c4c2[C@H]1[C@H](O)c1ccccc1-4)OCO3	N-glyco inh 33.5, MsrA act 36.8
COc1cccc(C(C)(O)c2nc(-c3cccc(C(F)(F)F)c3)cs2)c1 (stereo unspecified)	none (no result: UCH37 inh, Vif inh)
O=C(O)/C=C/c1ccc([N+](=O)[O-])o1	none
Cc1cccn2c(=O)c(C=NO)c(NCc3ccccc3)nc12	none (no result: N-glyco inh, aDG glyco act, MsrA inhibitor, MsrA act, Vif inh)
CC(=O)N1CCN(c2ccc([N+](=O)[O-])cc2C#N)CC1	MsrA inhibitor 4.6
COc1cccc(C=NNc2nnc(C)n2N)c1O	none (no result: N-glyco inh, aDG glyco act, MsrA inhibitor, MsrA act, Vif inh)
Cc1ccc2c(c1)NC(=O)[C@@]1(C)[C@@H](c3ccccc3)[C@H]3COc4ccccc4[C@@H]3N1C2=O	N-glyco inh 35.9
Cc1cccc2nc(C(=O)Nc3cc(Cl)ccc3-n3cncn3)cn12	Vif inh 75.2
CON=CC1CCN(c2ncc(C(F)(F)F)cc2Cl)C1=O (stereo unspecified)	none (no result: N-glyco inh, aDG glyco act, MsrA inhibitor, MsrA act, Vif inh)
Cc1nc(NN=Cc2ccc(O)cc2)c2cnn(-c3ccccc3)c2n1	none (no result: N-glyco inh, aDG glyco act, MsrA inhibitor, MsrA act, Vif inh)
CC(C)NC[C@@H](O)c1ccc(O)c(O)c1	none
CC(=O)c1ccc(N2CCN(C(=O)C(=O)c3c(C)[nH]c4ccccc34)CC2)cc1	MsrA inhibitor 4.6
CCc1cc(C(=O)N=Nc2c(O)[nH]c3ccc([N+](=O)[O-])cc23)c2ccccc2n1	none
CC(=O)NNC(=S)NC(=O)c1ccc(C)cc1	none
CCOc1ccc(N2C(=O)Nc3ccccc3C2(O)C(=O)N2CCN(c3ccccn3)CC2)cc1 (stereo unspecified)	N-glyco inh 27.2
CCCCC(=O)Oc1c(S(=O)(=O)c2ccccc2)c(C)nn1C(C)(C)C	none
Cc1cc(C(=O)N2CCN(c3ccc([N+](=O)[O-])cc3)CC2)co1	Vif inh 86.2
C=C1CCC[C@]2(C)C[C@H]3OC(=O)C(CNCC(C)C)[C@H]3CC12 (stereo partly specified)	UCH37 inh 20.5
CCOC(=O)C1CCCN(CC(O)=C(C#N)c2nc(-c3ccccc3)cs2)C1 (stereo unspecified)	none (no result: N-glyco inh, aDG glyco act, MsrA inhibitor, MsrA act, Vif inh)
CC(C=NNC(=O)c1nnn(-c2nonc2N)c1CN1CCCCC1)c1ccccc1 (stereo unspecified)	none (no result: N-glyco inh, aDG glyco act, MsrA inhibitor, MsrA act, Vif inh)
CCOC(=O)/C(C#N)=C/c1cc(C)n(-c2ccc(C)cc2)c1C	Vif inh 71.3
CC(=NNC(=O)c1cccc(Cl)c1)C1C(=O)c2ccccc2C1=O	none (no result: N-glyco inh, aDG glyco act, MsrA inhibitor, MsrA act, Vif inh)
COc1cc(C(=O)Oc2cccc(C=NNC(=O)c3cccnc3)c2)cc(OC)c1OC	none (no result: N-glyco inh, aDG glyco act, MsrA inhibitor, MsrA act, Vif inh)
C=CCSC(=C(C#N)C#N)c1cc2c([nH]1)CCCC2	N-glyco inh 40.4 (no result: UCH37 inh)
CC(C=NNC(=O)CNc1n[nH]c(=O)[nH]c1=O)c1ccccc1 (stereo unspecified)	none (no result: N-glyco inh, aDG glyco act, MsrA inhibitor, MsrA act, Vif inh)
CC(NC(=O)C(CC(=O)OC(C)(C)C)NC(=O)OC(C)(C)C)C(N)=O (stereo unspecified)	Vif inh 55.0
O=C(COC(=O)c1cc(Cl)ccc1[N+](=O)[O-])NC1CC1	Vif inh 55.6
Nc1c2ccccc2nc2ccccc12	N-glyco inh 33.4!
N#Cc1ccccc1Cn1cc(/C=N/Nc2ccc([N+](=O)[O-])cn2)c2ccccc21	Vif inh 158 (no result: UCH37 inh)
Cc1ccc2oc(C(=O)NCc3ncc(C)[nH]3)c(C)c2c1	N-glyco inh 28.7
O=C(NCc1ccccc1C(F)(F)F)c1cccc2c1C(=O)c1ccc(N3CCCCC3)cc1S2(=O)=O	Vif inh active
O=C(/C=C/c1ccco1)N1CCC(Cc2ccccc2)CC1	Vif inh 64.9
CCOc1cc(C=NNC(=O)c2ccccc2-n2cccc2)ccc1O	none (no result: N-glyco inh, aDG glyco act, MsrA inhibitor, MsrA act, Vif inh)
Cc1ccc(C=NNC(=O)c2ccc(Br)o2)s1	none (no result: N-glyco inh, aDG glyco act, MsrA inhibitor, MsrA act, Vif inh)
Cc1ccc(C)c(OCC(O)CN2CCN(CCN3C(=O)c4cccc5cccc(c45)C3=O)CC2)c1 (stereo unspecified)	N-glyco inh 57
CC(=NNC(=O)CSc1nc(C)cc(C)n1)c1cccs1	none (no result: N-glyco inh, aDG glyco act, MsrA inhibitor, MsrA act, Vif inh)
Cc1ccc(C)n1Cc1ccc(C(=O)O)cc1	UCH37 inh 30 (no result: MsrA inhibitor)
Cn1cccc1/C=C1/SC(=S)N(CC(=O)O)C1=O	UCH37 inh 22.9
Cc1c2n(c3ccccc13)CCC2=NO	none (no result: N-glyco inh, aDG glyco act, MsrA inhibitor, MsrA act, Vif inh)
CN(C)CCCON=C(c1ccccc1)c1ccncc1	none (no result: N-glyco inh, aDG glyco act, MsrA inhibitor, MsrA act, Vif inh)
OCCO	Vif inh 55
Cc1ccc2c(c1)C(=O)N1[C@H]3c4ccccc4OC[C@@H]3[C@H](c3ccccc3)[C@]1(C)C(=O)N2	N-glyco inh 31.3 (no result: MsrA inhibitor, UCH37 inh)
COc1ccc2c(C)c(Cl)c(=O)oc2c1	Vif inh 53
CC(=NO)C1(C)N(O)C(C)(C)C(c2ccco2)=[N+]1[O-] (stereo unspecified)	none (no result: N-glyco inh, aDG glyco act, MsrA inhibitor, MsrA act, Vif inh)
COc1ccc(C=NN(C)c2cc(=O)n(C)c(=O)[nH]2)cc1OC	none (no result: N-glyco inh, aDG glyco act, MsrA inhibitor, MsrA act, Vif inh)
O=C(O)CCSc1ccccn1	none
CC1CCN(c2ccc3c(c2)S(=O)(=O)c2cccc(C(=O)NC4CCCCC4)c2C3=O)CC1	Vif inh 50.7
O=C(NN=CCCc1ccccc1)C1CCCCC1	none (no result: N-glyco inh, aDG glyco act, MsrA inhibitor, MsrA act, Vif inh)
Cn1c(N)c(C(=O)COC(=O)c2cc(S(=O)(=O)N3CCOCC3)ccc2F)c(=O)n(C)c1=O	N-glyco inh 50.4
CCOC(=O)c1[nH]c(C)c(/C(O)=C2\C(=O)C(=O)N(CCN(C)C)C2c2ccncc2)c1C (stereo unspecified)	UCH37 inh 29.2
Cc1cc(C2=NNC(=NCCc3ccccc3)SC2)c(C)n1CC1CCCO1 (stereo unspecified)	none
